In ChEMBL document CHEMBL4261600 (Eur J Med Chem, 2018):

Experiments:
[1] = molecular target: Serine/threonine-protein kinase RIO3 (Homo sapiens) (UniProt O14730); test: Binding affinity to wild-type human full length RIOK3 (M1 to E519 residues) expressed in bacterial expression system assessed as remaining unbound target protein level at 1000 nM by Kinomescan method relative to control
Outline: (§1)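 KINOMEscan competition binding profile across a panel of 468 kinases and mutants, with the inhibitor tested at a single concentration of 1 μM. Binding is reported as percent of control, meaning signal relative to a DMSO control.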

[2] = molecular target: Tyrosine-protein kinase JAK2 (Homo sapiens) (UniProt O60674); test: Binding affinity to wild-type human partial length JAK2 JH1 catalytic domain (A829 to G1132 residues) expressed in mammalian expression system assessed as remaining unbound target protein level at 1000 nM by Kinomescan method relative to control
[3] = Apparent volume of distribution in Sprague-Dawley rat at 3 mg/kg, iv by LC-MS/MS analysis; type: ADME, organism-based; conditions: in vivo, read-out: Vz
Outline: (§2)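 Non-compartmental PK. Male SD rats 190-210 g, mice and beagle dogs acclimatized one week, fasted 12 h with water, split into iv and po groups (mice 48, rats 6, dogs 6). iv 3/3/2 mg/kg (mice/rats/dogs); po 10/20/10 mg/kg; vehicle DMSO in 5% glucose water. Blood at 2 or 5 to 720 min; plasma protein-precipitated with methanol, caffeine internal standard, LC-MS/MS.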

[4] = molecular target: Death-associated protein kinase 1 (Homo sapiens) (UniProt P53355); test: Binding affinity to wild-type human partial length DAPK1 (M1 to F296 residues) expressed in bacterial expression system assessed as remaining unbound target protein level at 1000 nM by Kinomescan method relative to control; outline: as §1
Chain of Death-associated protein kinase 1 (Homo sapiens) (P53355 whole entry, looked up, the tested form may be a part): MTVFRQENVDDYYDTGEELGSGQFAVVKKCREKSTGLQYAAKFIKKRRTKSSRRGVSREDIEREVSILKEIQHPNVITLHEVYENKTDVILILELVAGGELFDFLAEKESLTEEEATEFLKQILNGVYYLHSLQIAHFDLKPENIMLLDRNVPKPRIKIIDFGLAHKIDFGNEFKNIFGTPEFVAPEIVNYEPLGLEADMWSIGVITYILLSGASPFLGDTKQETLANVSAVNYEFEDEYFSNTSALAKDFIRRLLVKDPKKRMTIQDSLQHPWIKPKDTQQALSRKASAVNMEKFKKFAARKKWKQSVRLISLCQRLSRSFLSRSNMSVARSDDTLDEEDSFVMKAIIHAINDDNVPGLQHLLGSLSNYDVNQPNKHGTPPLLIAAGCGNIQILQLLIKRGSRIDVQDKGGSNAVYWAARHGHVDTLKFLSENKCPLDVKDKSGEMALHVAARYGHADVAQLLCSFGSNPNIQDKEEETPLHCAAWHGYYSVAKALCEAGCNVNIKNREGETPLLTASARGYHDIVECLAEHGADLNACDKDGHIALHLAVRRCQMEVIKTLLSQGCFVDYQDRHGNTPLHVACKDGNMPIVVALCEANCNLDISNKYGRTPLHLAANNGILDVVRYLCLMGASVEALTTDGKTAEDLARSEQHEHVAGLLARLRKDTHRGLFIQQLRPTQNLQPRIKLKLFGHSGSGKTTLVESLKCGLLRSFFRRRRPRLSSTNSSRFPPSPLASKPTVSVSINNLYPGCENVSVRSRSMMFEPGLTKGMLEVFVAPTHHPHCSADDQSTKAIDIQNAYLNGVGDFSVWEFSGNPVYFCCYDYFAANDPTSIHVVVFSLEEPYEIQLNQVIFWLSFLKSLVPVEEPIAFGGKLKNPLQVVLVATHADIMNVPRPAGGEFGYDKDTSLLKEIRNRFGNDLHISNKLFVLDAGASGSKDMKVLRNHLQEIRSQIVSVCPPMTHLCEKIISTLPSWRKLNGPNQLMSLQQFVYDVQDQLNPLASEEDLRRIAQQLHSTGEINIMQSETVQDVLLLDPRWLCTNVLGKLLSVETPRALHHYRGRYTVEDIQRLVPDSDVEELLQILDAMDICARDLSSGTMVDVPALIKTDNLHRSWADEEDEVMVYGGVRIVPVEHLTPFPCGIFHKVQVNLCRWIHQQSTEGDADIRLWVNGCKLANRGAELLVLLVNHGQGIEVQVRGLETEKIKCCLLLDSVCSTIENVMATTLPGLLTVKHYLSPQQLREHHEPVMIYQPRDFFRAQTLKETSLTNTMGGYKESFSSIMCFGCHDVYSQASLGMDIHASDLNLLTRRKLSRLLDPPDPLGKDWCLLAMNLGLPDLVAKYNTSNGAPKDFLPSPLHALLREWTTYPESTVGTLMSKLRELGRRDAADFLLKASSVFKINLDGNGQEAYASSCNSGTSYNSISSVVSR

[5] = molecular target: Serine/threonine-protein kinase ICK (Homo sapiens) (UniProt Q9UPZ9); test: Binding affinity to wild-type human partial length ICK (M1 to P314 residues) expressed in mammalian expression system assessed as remaining unbound target protein level at 1000 nM by Kinomescan method relative to control
Outline: (§3)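 KINOMEscan binding panel of 468 kinases/mutants. Inhibitor was tested at a single concentration of 1 μM. Binding is reported as percent of control, defined relative to a DMSO control.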

[6] = molecular target: Inhibitor of nuclear factor kappa-B kinase subunit epsilon (Homo sapiens) (UniProt Q14164); test: Binding affinity to wild-type human full length IKK-epsilon (M1 to V716 residues) expressed in mammalian expression system assessed as remaining unbound target protein level at 1000 nM by Kinomescan method relative to control; outline: as §1
Chain of Inhibitor of nuclear factor kappa-B kinase subunit epsilon (Homo sapiens) (Q14164 whole entry, the tested form may be a part): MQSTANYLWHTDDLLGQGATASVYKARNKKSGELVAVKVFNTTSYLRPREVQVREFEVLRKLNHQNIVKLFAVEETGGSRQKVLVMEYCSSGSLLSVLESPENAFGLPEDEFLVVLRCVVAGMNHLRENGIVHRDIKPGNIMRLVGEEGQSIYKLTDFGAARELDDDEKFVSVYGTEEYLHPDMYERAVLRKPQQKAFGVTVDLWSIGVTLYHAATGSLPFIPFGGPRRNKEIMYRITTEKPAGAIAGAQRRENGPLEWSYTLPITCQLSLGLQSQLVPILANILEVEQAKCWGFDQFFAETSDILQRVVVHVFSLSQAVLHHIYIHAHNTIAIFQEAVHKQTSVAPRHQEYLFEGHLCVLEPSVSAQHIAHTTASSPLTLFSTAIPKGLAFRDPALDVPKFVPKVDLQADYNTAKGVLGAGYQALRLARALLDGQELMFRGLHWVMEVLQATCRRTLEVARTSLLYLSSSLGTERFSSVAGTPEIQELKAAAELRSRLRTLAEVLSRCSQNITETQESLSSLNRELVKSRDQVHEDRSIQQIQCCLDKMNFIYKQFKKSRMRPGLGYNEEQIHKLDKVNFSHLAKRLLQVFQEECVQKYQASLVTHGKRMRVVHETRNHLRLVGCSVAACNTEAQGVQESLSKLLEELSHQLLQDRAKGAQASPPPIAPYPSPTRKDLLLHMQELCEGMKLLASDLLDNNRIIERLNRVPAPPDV

[7] = molecular target: ALK tyrosine kinase receptor (Homo sapiens) (UniProt Q9UM73); test: Binding affinity to wild-type human partial length ALK (I1088 to E1409 residues) expressed in mammalian expression system assessed as remaining unbound target protein level at 1000 nM by Kinomescan method relative to control
Outline: (§4)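 Profiled in a KINOMEscan binding panel with the inhibitor at a single concentration of 1 μM. Binding to each kinase was read out as percent of control, relative to a DMSO control. Strong binders were defined as those with a percent control value below 1.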

[8] = AUC (0 to infinity) in mouse at 3 mg/kg, iv by LC-MS/MS analysis; type: ADME, organism-based; parameters: dose 3 mg/kg, route intravenous, time infinity; conditions: in vivo; outline: as §2
[9] = molecular target: Insulin-like growth factor 1 receptor (Homo sapiens) (UniProt P08069); test: Binding affinity to wild-type human partial length IGF1R (L972 to D1294 residues) expressed in bacterial expression system assessed as remaining unbound target protein level at 1000 nM by Kinomescan method relative to control
[10] = tested on: Receptor-type tyrosine-protein kinase FLT3 (Homo sapiens), P36888 [D835H]; test: Binding affinity to human partial length FLT3 D835H mutant (V592 to Y969 residues) expressed in bacterial expression system assessed as remaining unbound target protein level at 1000 nM by Kinomescan method relative to control
Outline: (§5)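 KINOMEscan competition-binding profiling across the panel of 468 kinases and mutants, with inhibitor tested at 1 μM. Binding is expressed as percent of control, with DMSO as the reference control.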

[11] = molecular target: Tyrosine-protein kinase receptor UFO (Homo sapiens) (UniProt P30530); test: Binding affinity to wild-type human partial length AXL (R497 to Y821 residues) expressed in bacterial expression system assessed as remaining unbound target protein level at 1000 nM by Kinomescan method relative to control; outline: as §1
[12] = molecular target: Serine/threonine-protein kinase Nek10 (Homo sapiens) (UniProt Q6ZWH5); test: Binding affinity to wild-type human partial length NEK10 (L488 to R809 residues) expressed in mammalian expression system assessed as remaining unbound target protein level at 1000 nM by Kinomescan method relative to control
[13] = molecular target: Dual specificity mitogen-activated protein kinase kinase 4 (Homo sapiens) (UniProt P45985); test: Binding affinity to wild-type human partial length MEK4 (S84 to D399 residues) expressed in mammalian expression system assessed as remaining unbound target protein level at 1000 nM by Kinomescan method relative to control; outline: as §3
[14] = molecular target: Protein kinase C epsilon type (Homo sapiens) (UniProt Q02156); test: Binding affinity to wild-type human partial length PRKCE (A378 to P737 residues) expressed in mammalian expression system assessed as remaining unbound target protein level at 1000 nM by Kinomescan method relative to control
[15] = Antiproliferative activity against human MEC1 cells after 72 hrs by Celltiter-Glo assay; type: functional; conditions: MEC1, 72 h
Outline: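 Cells seeded at 3000/well in 96-well plates, exposed to serially diluted compound for 72 h at 37 °C, 5% CO2. Viability read by CellTiter-Glo luminescence and normalized to DMSO control. GI50 derived from curve fit, mean of three independent measurements. Culture media: DMEM/10% FBS for adherent lines; IMDM for MV4-11 and MEC-1/2; RPMI 1640 for suspension lines and CHL.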

[16] = molecular target: Epidermal growth factor receptor (Homo sapiens) (UniProt P00533); test: Binding affinity to human partial length EGFR E746-A750del mutant expressed in bacterial expression system assessed as remaining unbound target protein level at 1000 nM by Kinomescan method relative to control; outline: as §5
[17] = molecular target: Serine/threonine-protein kinase D1 (Homo sapiens) (UniProt Q15139); test: Binding affinity to wild-type human partial length PRKD1 (G551 to E870 residues) expressed in bacterial expression system assessed as remaining unbound target protein level at 1000 nM by Kinomescan method relative to control
Chain of Serine/threonine-protein kinase D1 (Homo sapiens) (Q15139 whole entry, the tested form may be a part): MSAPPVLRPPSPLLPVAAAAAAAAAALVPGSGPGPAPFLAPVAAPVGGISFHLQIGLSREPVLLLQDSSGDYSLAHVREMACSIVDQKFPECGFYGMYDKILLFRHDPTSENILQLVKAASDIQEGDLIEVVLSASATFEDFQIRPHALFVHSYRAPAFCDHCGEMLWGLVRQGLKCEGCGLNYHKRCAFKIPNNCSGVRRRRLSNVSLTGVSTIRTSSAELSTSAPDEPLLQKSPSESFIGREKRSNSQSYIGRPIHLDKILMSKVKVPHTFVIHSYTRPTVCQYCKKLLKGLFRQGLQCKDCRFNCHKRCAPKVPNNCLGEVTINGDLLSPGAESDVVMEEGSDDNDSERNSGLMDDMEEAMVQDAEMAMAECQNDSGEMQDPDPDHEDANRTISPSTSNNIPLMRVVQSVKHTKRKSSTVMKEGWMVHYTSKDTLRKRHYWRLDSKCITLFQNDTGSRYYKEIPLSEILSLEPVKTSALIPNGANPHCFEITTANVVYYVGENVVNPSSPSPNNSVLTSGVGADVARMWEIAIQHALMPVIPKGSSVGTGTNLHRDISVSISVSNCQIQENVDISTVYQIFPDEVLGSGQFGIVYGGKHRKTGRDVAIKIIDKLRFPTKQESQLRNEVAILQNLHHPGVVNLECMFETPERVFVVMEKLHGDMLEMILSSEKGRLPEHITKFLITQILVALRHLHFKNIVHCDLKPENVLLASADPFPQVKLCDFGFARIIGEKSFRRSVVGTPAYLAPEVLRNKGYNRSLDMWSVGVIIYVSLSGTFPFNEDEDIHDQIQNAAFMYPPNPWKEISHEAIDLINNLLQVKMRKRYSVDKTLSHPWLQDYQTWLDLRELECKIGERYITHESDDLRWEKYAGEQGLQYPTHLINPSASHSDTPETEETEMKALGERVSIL

[18] = MRT (0 to infinity) in beagle dog at 2 mg/kg, iv by LC-MS/MS analysis; type: ADME, organism-based, Canis lupus familiaris; conditions: in vivo
[19] = molecular target: Mitogen-activated protein kinase 14 (Homo sapiens) (UniProt Q16539); test: Binding affinity to wild-type human full length p38-alpha (M1 to S360 residues) expressed in bacterial expression system assessed as remaining unbound target protein level at 1000 nM by Kinomescan method relative to control; outline: as §4
Chain of Mitogen-activated protein kinase 14 (Homo sapiens) (Q16539 whole entry, the tested form may be a part, canonical isoform): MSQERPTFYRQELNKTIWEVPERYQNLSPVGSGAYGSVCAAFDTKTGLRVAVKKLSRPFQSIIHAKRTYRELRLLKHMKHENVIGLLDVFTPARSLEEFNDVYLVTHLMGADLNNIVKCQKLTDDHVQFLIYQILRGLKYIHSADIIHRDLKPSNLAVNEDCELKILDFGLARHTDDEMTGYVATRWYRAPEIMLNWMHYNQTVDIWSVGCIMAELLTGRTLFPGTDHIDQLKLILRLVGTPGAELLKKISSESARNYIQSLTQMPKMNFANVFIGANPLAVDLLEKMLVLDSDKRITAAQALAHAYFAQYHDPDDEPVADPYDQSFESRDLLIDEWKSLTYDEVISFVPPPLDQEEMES

[20] = tested on: Phosphatidylinositol 4,5-bisphosphate 3-kinase catalytic subunit alpha isoform (Homo sapiens), P42336 [E542K]; test: Binding affinity to human partial length PIK3CA E542K mutant (R108 to N1068 residues) expressed in mammalian expression system assessed as remaining unbound target protein level at 1000 nM by Kinomescan method relative to control; outline: as §5
Chain of Phosphatidylinositol 4,5-bisphosphate 3-kinase catalytic subunit alpha isoform (Homo sapiens), P42336 [E542K] (P42336 whole entry E542K, the tested form may be a part, canonical isoform): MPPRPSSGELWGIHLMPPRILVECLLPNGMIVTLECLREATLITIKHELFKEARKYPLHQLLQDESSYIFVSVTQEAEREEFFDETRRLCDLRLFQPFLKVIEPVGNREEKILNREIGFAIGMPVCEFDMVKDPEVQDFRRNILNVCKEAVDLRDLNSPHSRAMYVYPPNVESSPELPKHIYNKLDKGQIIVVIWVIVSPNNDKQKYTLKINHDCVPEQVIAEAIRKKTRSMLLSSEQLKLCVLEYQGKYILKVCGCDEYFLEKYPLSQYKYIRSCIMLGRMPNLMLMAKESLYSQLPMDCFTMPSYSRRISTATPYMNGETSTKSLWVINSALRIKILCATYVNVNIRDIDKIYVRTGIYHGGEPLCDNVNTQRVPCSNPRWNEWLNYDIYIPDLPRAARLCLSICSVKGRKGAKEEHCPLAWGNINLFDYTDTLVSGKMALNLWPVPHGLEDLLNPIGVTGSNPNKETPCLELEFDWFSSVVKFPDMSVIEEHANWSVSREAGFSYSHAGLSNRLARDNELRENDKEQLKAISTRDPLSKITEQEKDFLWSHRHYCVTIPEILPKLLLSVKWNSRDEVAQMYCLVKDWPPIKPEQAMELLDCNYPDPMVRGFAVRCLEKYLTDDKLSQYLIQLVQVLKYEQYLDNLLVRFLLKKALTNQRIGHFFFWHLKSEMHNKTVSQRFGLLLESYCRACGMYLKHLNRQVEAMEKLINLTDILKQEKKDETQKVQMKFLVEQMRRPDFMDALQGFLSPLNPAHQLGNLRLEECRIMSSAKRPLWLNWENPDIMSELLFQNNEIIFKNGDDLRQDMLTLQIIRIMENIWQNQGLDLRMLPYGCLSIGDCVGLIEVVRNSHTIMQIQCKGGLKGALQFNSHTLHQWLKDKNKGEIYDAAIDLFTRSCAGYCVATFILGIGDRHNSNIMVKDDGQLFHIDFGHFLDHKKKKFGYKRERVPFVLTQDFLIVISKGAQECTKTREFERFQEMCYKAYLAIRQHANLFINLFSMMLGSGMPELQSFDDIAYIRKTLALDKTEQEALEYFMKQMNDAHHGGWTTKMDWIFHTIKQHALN

Chain of Serine/threonine-protein kinase RIO3 (Homo sapiens) (O14730 whole entry, the tested form may be a part): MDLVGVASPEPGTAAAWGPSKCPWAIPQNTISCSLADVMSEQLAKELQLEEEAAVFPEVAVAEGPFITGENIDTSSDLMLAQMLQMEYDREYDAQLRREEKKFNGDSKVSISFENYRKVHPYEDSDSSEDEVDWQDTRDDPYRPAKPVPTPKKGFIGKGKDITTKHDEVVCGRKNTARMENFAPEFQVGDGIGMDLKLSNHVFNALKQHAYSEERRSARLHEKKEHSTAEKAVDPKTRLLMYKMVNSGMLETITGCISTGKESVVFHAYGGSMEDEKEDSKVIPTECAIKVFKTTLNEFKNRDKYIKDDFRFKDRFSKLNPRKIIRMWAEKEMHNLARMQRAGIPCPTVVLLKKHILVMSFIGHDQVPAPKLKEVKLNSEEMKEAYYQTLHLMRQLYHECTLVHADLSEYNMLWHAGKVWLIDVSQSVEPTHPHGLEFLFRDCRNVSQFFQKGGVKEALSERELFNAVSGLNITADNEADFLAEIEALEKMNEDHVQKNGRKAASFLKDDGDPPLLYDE

What does the source list for `COCCN[C@H]1CC[C@H](Nc2cc(-c3csc(NCC4(C#N)CCOCC4)n3)c(Cl)cn2)CC1`?
Activity [1]: 99%; Activity [2]: 85%; Vd [3]: 44.5 L/kg; Activity [4]: 80%; Activity [5]: 40%; Activity [6]: 99%; Activity [7]: 96%; AUC(0-inf) [8]: 408 ng·h/mL; Activity [9]: 92%; Activity [10]: 88%; Activity [11]: 91%; Activity [12]: 87%; Activity [13]: 99%; Activity [14]: 93%; GI50 [15]: 11 to 37 nM; Activity [16]: 83%; Activity [17]: 48%; MRT inf [18]: 20.4 h; Activity [19]: 98%; Activity [20]: 96%
